Assay results published in ChEMBL document CHEMBL1123111, “Potential inhibitors of S-adenosylmethionine-dependent methyltransferases. 8. Molecular dissections of carbocyclic 3-deazaadenosine as inhibitors of S-adenosylhomocysteine hydrolase” (1985).

Key:
[1] = system: L929; test: Compound was evaluated for cellular toxicity by [3H]thymidine incorporation into DNA of uninfected L-929 cells after 72 hr exposure; assay type: functional, Mus musculus; design: concentration or dose not given beside the values
In short: (§1)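 Uninfected mouse L-929 monolayers (2.5 × 10^6 cells/60-mm dish) exposed to 10 µM compound or no drug in serum-free KU-1 medium for 36 or 72 h. Then pulsed with [3H]thymidine. Cells trypsinized, precipitated in 10% TCA at 4 °C, and precipitates collected on glass-fibre filters. Filters solubilized and counted by liquid scintillation. Incorporation expressed as percent of untreated controls.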

[2] = system: L929; test: Ability to inhibit Vaccinia virus plaque formation after 72 hr in monolayer cultures of mouse L-929 cells; assay type: functional; design: concentration or dose not given beside the values
[3] = system: L929; test: Compound was evaluated for cellular toxicity by [3H]thymidine incorporation into DNA of uninfected L-929 cells after 36h exposure; assay type: functional, Mus musculus; design: concentration or dose not given beside the values; in short: as §1
[4] = target: Adenosylhomocysteinase (Bos taurus) (UniProt Q3MHL4); test: Evaluated for the inhibition of bovine liver S-adenosyl-homocysteine hydrolase at concentration 2.0 mM
Adenosylhomocysteinase (Bos taurus), sequence (Q3MHL4 whole entry, looked up): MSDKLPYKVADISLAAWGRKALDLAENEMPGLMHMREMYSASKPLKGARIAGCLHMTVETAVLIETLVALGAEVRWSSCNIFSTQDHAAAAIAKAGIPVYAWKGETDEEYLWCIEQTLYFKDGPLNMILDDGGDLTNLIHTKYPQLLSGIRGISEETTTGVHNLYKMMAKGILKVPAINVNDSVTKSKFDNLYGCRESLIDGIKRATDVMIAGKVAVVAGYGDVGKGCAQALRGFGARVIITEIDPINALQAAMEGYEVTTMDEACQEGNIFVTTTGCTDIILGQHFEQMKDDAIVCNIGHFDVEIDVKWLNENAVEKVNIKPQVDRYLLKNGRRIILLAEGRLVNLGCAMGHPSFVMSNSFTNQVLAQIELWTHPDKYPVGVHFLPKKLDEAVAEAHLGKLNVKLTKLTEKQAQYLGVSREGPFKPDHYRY

Q: How did the Control [1] turn out when Nc1nccc2c1ncn2C(CO)CCCO (centres undefined) was run?
A: 140%

Q: And the Inhibition [2]?
A: 27%

Q: And the Control [3]?
A: 91%

Q: What about the inhibition [4] of the same molecule?
A: 50%

Q: Nc1nccc2c1ncn2CCO was tested. Which Control [1] did it give?
A: 113%

Q: And the Inhibition [2]?
A: 33%

Q: And the Control [3]?
A: 95%

Q: And the inhibition [4]?
A: 27%

Q: Nc1nccc2c1ncn2[C@@H]1C[C@H](CO)[C@@H](O)[C@H]1O [3-DEAZAARISTEROMYCIN A] was tested. Which Control [1] did it give?
A: 246%

Q: And the Inhibition [2]?
A: 95%

Q: And the Control [3]?
A: 86%

Q: Which Control [1] does the source give for Nc1nccc2c1ncn2CC(O)CO (centres undefined) here?
A: 138%

Q: What about the Inhibition [2] of the same molecule?
A: 53%

Q: And the Control [3]?
A: 88%

Q: And the inhibition [4]?
A: 95%

Q: How did the Control [1] turn out when Nc1nccc2c1ncn2CCCCO was run?
A: 110%

Q: What about the Inhibition [2] of the same molecule?
A: 51%

Q: What about the Control [3] of the same molecule?
A: 102%

Q: What about the inhibition [4] of the same molecule?
A: 12%
